The text below walks through data of ChEMBL document CHEMBL4184327, “Aromatic-Based Design of Highly Active and Noncalcemic Vitamin D Receptor Agonists” (J Med Chem, 2018).

Data set [1] deals with T1, Vitamin D3 receptor (Homo sapiens, UniProt P11473).
T1 sequence (P11473 whole entry): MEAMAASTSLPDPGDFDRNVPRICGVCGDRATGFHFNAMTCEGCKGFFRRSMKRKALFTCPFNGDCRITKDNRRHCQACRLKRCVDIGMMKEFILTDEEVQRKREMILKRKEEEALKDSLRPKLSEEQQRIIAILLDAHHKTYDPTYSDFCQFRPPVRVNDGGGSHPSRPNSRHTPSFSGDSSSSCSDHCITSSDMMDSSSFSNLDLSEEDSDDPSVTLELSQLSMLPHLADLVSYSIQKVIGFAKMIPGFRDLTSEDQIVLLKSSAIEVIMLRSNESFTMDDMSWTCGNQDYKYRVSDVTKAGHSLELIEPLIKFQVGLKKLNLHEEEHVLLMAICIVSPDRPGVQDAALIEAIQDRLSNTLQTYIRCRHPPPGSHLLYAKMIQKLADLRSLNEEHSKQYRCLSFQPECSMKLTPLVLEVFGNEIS
Put plainly: Displacement of fluormone from human full length VDR after 2 hrs by fluorescence polarization assay. (In fluorescence polarisation assays a small probe gives low polarisation when free and higher when bound to something large.)

The target of data set [2] is T2, Vitamin D3 receptor (Homo sapiens) (UniProt P11473).
T2 sequence (whole entry): T1 sequence (P11473 whole entry)
The data set can be described thus: Displacement of fluormone from human full length VDR after 2 hrs by fluorescence polarization assay relative to 1,25D. The conditions noted are these: concentration not given here. The procedure, abridged: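 Competitive fluorescence polarization VDR binding kit used per manufacturer conditions; compounds tested from 10^-11 to 10^-5 M. IC50 calculated from averaged measurements; activity also expressed as percentage with 1,25D set to 100%.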

Data set [3] relates to MCF7. The data set can be described thus: Antiproliferative activity against 2D culture of human MCF7 cells assessed as cell proliferation at 100 nM after 48 hrs by MTT assay. It is filed as functional. The conditions noted are these: MCF7, 48 h, read-out: Activity. The procedure, abridged: (§1)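 MTT assay in 2D cultures; cells grown in DMEM with 10% FBS, penicillin/streptomycin, 2 mM L-glutamine at 37 °C in 5% CO2, then treated in charcoal-treated FCS medium for 48 h at 100 nM. Ethanol vehicle controls; proliferation expressed as percentage ± SD of vehicle-treated cells.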
A general note: Formazan colour is commonly taken as a measure of viable cells.

The subject of a further data set is PC-3. Put plainly: Antiproliferative activity against 2D culture of human PC3 cells assessed as cell proliferation at 100 nM after 48 hrs by MTT assay. It is filed as functional. The conditions noted are these: PC-3, 48 h, read-out: Activity. The procedure, abridged:
as §1

For another data set, the system named is SK-OV-3. The data set can be described thus: Antiproliferative activity against 2D culture of human SKOV3 cells assessed as cell proliferation at 100 nM after 48 hrs by MTT assay. It is filed as functional. The conditions noted are these: SK-OV-3, 48 h, read-out: Activity. The procedure, abridged:
as §1

Data set [4] can be described thus: Antiproliferative activity against 2D culture of human HaCaT cells assessed as cell proliferation at 100 nM after 48 hrs by MTT assay. It is filed as cell-based. The conditions noted are these: HaCaT cells (2D culture), read-out: Activity. In short, it runs like this: as §1
The test system of data set [5] is MCF7. The data set can be described thus: Antiproliferative activity against 3D culture of human MCF7 cells assessed as cell proliferation at 100 nM after 5 days by DAPI staining-based phase contrast microscopic method. The conditions noted are these: MCF7, 120 h, read-out: Activity. It is filed as functional. In short, it runs like this:
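Three-dimensional MCF-7 cultures treated 5 days with 10^-7 M in charcoal-treated FCS medium; ethanol vehicle. Phase-contrast photographs taken, sphere diameters traced manually across each sphere and scored as relative units; proliferation given as percentage ± SD of vehicle-treated cells.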

Data set [6] deals with T1, Vitamin D3 receptor. The data set can be described thus: Agonist activity at VDR in human MCF7 cells assessed as increase in transcription of CYP24A1 gene after 24 hrs by luciferase reporter gene assay. The data set is classed as cell-based. In general terms: Reporter assays use an easily measured gene product as a stand-in for the process of interest.
The target in data set [7] is T2, Vitamin D3 receptor (Homo sapiens). Put plainly: Agonist activity at VDR in human MCF7 cells assessed as transcription of CYP24A1 gene after 24 hrs by luciferase reporter gene assay relative to 1,25D. It is filed as cell-based. In short, it runs like this: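 Cells transfected with 1 µg pCYP24A1-Luc plasmid (luciferase under a consensus VDRE from the 24-hydroxylase promoter); after 24 h medium replaced with compound at 10^-11 to 10^-6 M. Bioluminescence imaged and total photon counts quantified. EC50 from dose-response curves as concentration raising luciferase activity by 50%; ratio given as analogue EC50 relative to 1,25D.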

The test system of data set [8] is Mus musculus. Put plainly: Hypercalcemic activity in CD1 mouse assessed as serum calcium levels at 0.3 ug/kg, ip administered every other day for 3 weeks measured on […] relative to 1,25D. It is filed as ADME, organism-based. The conditions noted are these: in vivo, 0.0003 mg/kg, 504 h. In short, it runs like this: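 Mice dosed every other day for 21 days at 0.3 µg/kg, n=5 per group, with vehicle controls; serum calcium reported as mean ± SD.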

The next data set relates to HaCaT. The data set can be described thus: Induction of human HaCaT cell differentiation at 100 nM after 48 hrs. The data set is classed as functional, cell-based. The procedure, abridged:
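HaCaT keratinocytes treated with 100 nM for 48 hours in charcoal-treated FCS medium, ethanol vehicle control, and differentiation then assessed.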

The subject of data set [9] is MDA-MB-231. Put plainly: Antitumor activity against luciferase expressing human MDA-MB-231 cells xenografted in SCID mouse assessed as tumor growth inhibition at 1 ug/kg, ip administered every other day measured every 7 days […] to day 28 post last dose. The data set is classed as functional, organism-based. In short, it runs like this:
(§2)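 SCID mice given subcutaneous MDA-MB-231-luc cells; ten days later (treatment day 0) split into two groups, dosed i.p. at 1 µg/kg in sesame oil, controls sesame oil. Tumor growth followed by in vivo bioluminescence imaging (photon flux) every 7 days until day 28; survival followed to day 60.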

Data set [10] deals with MDA-MB-231. Put plainly: Antitumor activity against luciferase expressing human MDA-MB-231 cells xenografted in SCID mouse assessed as increase in mouse survival at 1 ug/kg, ip administered every other day starting from day 10 post tumor implantation to day 60. The data set is classed as functional, organism-based. The procedure, abridged: as §2
Data set [11] deals with Mus musculus. Put plainly: Toxicity in CD1 mouse assessed as effect on liver at 0.5 to 5 ug/kg, ip administered every other day for 3 weeks measured on […] by hematoxylin and eosin staining-based assay. The data set is classed as organism-based. The conditions noted are these: in vivo, 504 h.
Data set [12] has as its system Mus musculus. The data set can be described thus: Toxicity in CD1 mouse assessed as effect on kidney at 0.5 to 5 ug/kg, ip administered every other day for 3 weeks measured on […] by hematoxylin and eosin staining-based assay. The data set is classed as organism-based. The conditions noted are these: in vivo, 504 h.
For data set [13], the system named is Mus musculus. Put plainly: Toxicity in CD1 mouse assessed as body weight loss at 0.5 to 5 ug/kg, ip administered every other day for 3 weeks measured every week during compound dosing. It is filed as organism-based. The conditions noted are these: in vivo, 504 h.
In data set [14] the test system is Mus musculus. The data set can be described thus: Hypercalcemic activity in CD1 mouse serum at 0.5 to 5 ug/kg, ip administered every other day for 3 weeks measured on […]. It is filed as ADME, organism-based. The conditions noted are these: in vivo, 504 h.
The test system of data set [15] is MDA-MB-436. The data set can be described thus: Cytotoxicity against 3D culture of cancer stem cells derived from human MDA-MB-436 cells assessed as decrease in growth of mammospheres at 100 nM after 5 days by DAPI staining-based phase contrast microscopic method. The data set is classed as functional, cell-based. The procedure, abridged: (§3)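 MDA-MB-436 cells enriched in cancer stem cells grown in a commercial 3D sphere assay per manufacturer's instructions; ethanol or compound (10^-8 or 10^-7 M) added for 5 days. Mammosphere number and diameter quantified from phase-contrast images by manual diameter tracing.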

In data set [16] the test system is MDA-MB-436. Put plainly: Cytotoxicity against 3D culture of cancer stem cells derived from human MDA-MB-436 cells assessed as decrease in number of mammospheres at 100 nM after 5 days by DAPI staining-based phase contrast microscopic method. The data set is classed as functional, cell-based. The procedure, abridged:
as §3

The structures appear in SMILES notation. Calls of active or inactive are those of the source. The calls are words filed in the database; no cut-off is given here.

The term IC50 denotes the concentration that gives 50% inhibition. What is called inhibition is the relative decrease from the control value, in per cent. What is called EC50 is the concentration at which the effect is half-maximal. With `C=C1/C(=C\C=C(/CCC)c2cccc(CCCCCC(C)(C)O)c2)C[C@@H](O)C[C@@H]1O`, the IC50 on Vitamin D3 receptor [1] is 5.6 to 55 nM. Further, in data set [2], the inhibition came to 10%. Also, the growth at 0.1 µM turned out to be 69% in the data set with MCF7 [3], 83% in the data set with PC-3, 82% in the data set with SK-OV-3 and 74% with MCF7 [5]. Besides, the viability at 48 h, 0.1 µM in data set [4] was 71%. At Vitamin D3 receptor [6], the EC50 lay in the range of 8.6 to 9.9 nM. Further, the Activity was 21% in data set [7] and 41% in the data set with Mus musculus [8]. Also, the outcome in the data set with HaCaT was Active.

With `C=C1/C(=C\C=C2/CCC[C@]3(C)[C@@H]([C@H](C)CCCC(C)(C)O)CC[C@@H]23)C[C@@H](O)C[C@@H]1O` [CALCITRIOL], the growth at 0.1 µM in the data set on MCF7 [3] worked out at 66%; in the data set with PC-3, 77%; in the data set on SK-OV-3, 78%; in the data set on MCF7 [5], 61%. In [4], the viability at 48 h, 0.1 µM came to 69%. For the same molecule, the result in the data set with HaCaT was Active.

As to `C=C1/C(=C\C=C(/CC)c2cccc(CCCCCC(C)(C)O)c2)C[C@@H](O)C[C@@H]1O`, the 50% inhibitory concentration (IC50) on Vitamin D3 receptor [1] lay in the range of 4.5 to 11 nM. This molecule also returned an inhibition in data set [2] of 24%. Further, the growth at 0.1 µM in the data set on MCF7 [3] is 65%; in the data set on PC-3, 78%; in the data set with SK-OV-3 it was 78%; in the data set on MCF7 [5], 69%. In data set [4], the viability at 48 h, 0.1 µM was 68%. Further, the EC50 at Vitamin D3 receptor [6] is 5.6 to 6.2 nM. The Activity in data set [7] is 33%; with Mus musculus [8], 0%; in the data set on Mus musculus [11] it was “Non-Toxic”; in the data set with Mus musculus [12] it was “Non-Toxic”; in the data set on Mus musculus [13] it was “Non-Toxic”; with Mus musculus [14] it was “Non-Toxic”. Further, the outcome in the data set with HaCaT, in the data set on MDA-MB-231 [10], with MDA-MB-436 [15] and in the data set on MDA-MB-436 [16] was Active. The TGI entry in the data set with MDA-MB-231 [9] is “Active”.

`C=C1/C(=C\C=C(/CCCCCC)c2cccc(CCCCCC(C)(C)O)c2)C[C@@H](O)C[C@@H]1O` had an IC50 at Vitamin D3 receptor [1] of 8.3 to 40 nM. The molecule also had an inhibition in [2] of 9%. The growth at 0.1 µM with MCF7 [3] was found to be 78%; with PC-3, 80%; in the data set with SK-OV-3, 76%; in the data set on MCF7 [5], 79%. Further, in data set [4], the viability at 48 h, 0.1 µM was determined as 74%. Further, on Vitamin D3 receptor [6], the EC50 is 10 to 13 nM. The Activity in data set [7] was 17%; in the data set on Mus musculus [8], 0%. In addition, the result with HaCaT was Active.

Molecule `C=C1/C(=C\C=C(/CCCCCCC)c2cccc(CCCCCC(C)(C)O)c2)C[C@@H](O)C[C@@H]1O` displayed an IC50 at Vitamin D3 receptor [1] of 3.5 to 160 nM. In [2], this molecule gave an inhibition of 7%. Moreover, the growth at 0.1 µM in the data set on MCF7 [3] was 69%; in the data set on PC-3, 79%; in the data set on SK-OV-3, 83%; in the data set with MCF7 [5], 55%. In addition, in data set [4], the viability at 48 h, 0.1 µM is 71%. In addition, at Vitamin D3 receptor [6], the EC50 was 29 to 40 nM. Also, the Activity in data set [7] was 5%; in the data set on Mus musculus [8] it was 0%. Besides, the outcome with HaCaT was Active.

`C=C1/C(=C\C=C(/CCCC)c2cccc(CCCCCC(C)(C)O)c2)C[C@@H](O)C[C@@H]1O` came in with an IC50 at Vitamin D3 receptor [1] of 10 to 18 nM. The same molecule registered an inhibition in data set [2] of 12%. In addition, the growth at 0.1 µM was determined as 74% with MCF7 [3], 84% in the data set on PC-3, 81% in the data set on SK-OV-3 and 84% with MCF7 [5]. In addition, the viability at 48 h, 0.1 µM in [4] was determined as 71%. Further, at Vitamin D3 receptor [6], the EC50 was 9 to 11 nM. Also, the Activity in data set [7] was 19%; with Mus musculus [8] it was 34%. The outcome in the data set with HaCaT was Active.
